# Measurements published in ChEMBL document CHEMBL1649119, “Daptomycin pharmacokinetics in adult oncology patients with neutropenic fever” (Antimicrob Agents Chemother, 2009).
# What was measured:
# [1] = Cmax in healthy human at 4 mg/kg, iv administered as single dose 30 mins infusion; format: ADME, organism-based; design: dose 4 mg/kg, route intravenous; conditions: in vivo
# [2] = Unbound fraction in healthy human plasma at 8 mg/kg, iv administered as 30 mins infusion every 24 hrs measured on day 1; format: ADME, organism-based; design: dose 8 mg/kg, route intravenous
# [3] = Clearance in healthy human at 8 mg/kg, iv administered as 30 mins infusion every 24 hrs measured on day 14; format: ADME, organism-based; design: dose 8 mg/kg, route intravenous; conditions: in vivo
# [4] = Half life in healthy human subjects at 10 mg/kg, iv administered as 30 mins infusion every 24 hrs measured on day 14; format: ADME, organism-based; design: dose 10 mg/kg, route intravenous; conditions: in vivo
# [5] = Cmax in morbidly obese adult human at 4 mg/kg, iv administered as single dose 30 mins infusion; format: ADME, organism-based; design: dose 4 mg/kg, route intravenous; conditions: in vivo
# [6] = Clearance in adult human subjects at 6 mg/kg, iv administered as single dose 30 mins infusion; format: ADME, organism-based; design: dose 6 mg/kg, route intravenous; conditions: in vivo
# [7] = AUC (0 to infinity) in healthy human at 8 mg/kg, iv administered as 30 mins infusion every 24 hrs measured on day 1; format: ADME, organism-based; design: time infinity, dose 8 mg/kg, route intravenous; conditions: plasma
# [8] = Cmax in healthy human at 6 mg/kg, iv administered as 30 mins infusion every 24 hrs measured on day 1; format: ADME, organism-based; design: dose 6 mg/kg, route intravenous; conditions: in vivo
# Homo sapiens [9] = experiment: Unbound clearance in healthy human at 8 mg/kg, iv administered as 30 mins infusion every 24 hrs measured on day 1; format: ADME, organism-based; design: dose 8 mg/kg, route intravenous; conditions: in vivo
# [10] = Plasma concentration in nonobese adult human at 4 mg/kg, iv administered as single dose 30 mins infusion measured after 24 hrs; format: ADME, organism-based; design: dose 4 mg/kg, route intravenous
# [11] = Cmax in healthy human at 8 mg/kg, iv administered as 30 mins infusion every 24 hrs measured on day 14; format: ADME, organism-based; design: dose 8 mg/kg, route intravenous; conditions: in vivo
# [12] = Clearance in nonobese human at 4 mg/kg, iv administered as single dose 30 mins infusion; format: ADME, organism-based; design: dose 4 mg/kg, route intravenous; conditions: in vivo
# [13] = Apparent volume of distribution during terminal phase in healthy human subjects at 8 mg/kg, iv administered as 30 mins infusion every 24 hrs measured on day 1; format: ADME, organism-based; design: dose 8 mg/kg, route intravenous; conditions: in vivo
# Homo sapiens [14] = experiment: Unbound clearance in healthy human at 4 mg/kg, iv administered as 30 mins infusion every 24 hrs measured on day 1; format: ADME, organism-based; design: dose 4 mg/kg, route intravenous; conditions: in vivo
# [15] = Half life in healthy adult human at 6 mg/kg, iv administered as single dose 30 mins infusion; format: ADME, organism-based; design: dose 6 mg/kg, route intravenous; conditions: in vivo
# [16] = Volume of distribution at steady state in adult human subjects at 6 mg/kg, iv administered as single dose 30 mins infusion; format: ADME, organism-based; design: dose 6 mg/kg, route intravenous; conditions: in vivo, read-out: Vdss
# [17] = Unbound fraction in healthy human plasma at 8 mg/kg, iv administered as 30 mins infusion every 24 hrs measured on day 7; format: ADME, organism-based; design: dose 8 mg/kg, route intravenous
# [18] = AUC (0 to tau) in healthy human subjects at 6 mg/kg, iv administered as 30 mins infusion every 24 hrs measured on days 1-3; format: ADME, organism-based; design: dose 6 mg/kg, route intravenous; conditions: plasma
# [19] = Mean residence time in healthy human at 4 mg/kg, iv administered as single dose 30 mins infusion; format: ADME, organism-based; design: dose 4 mg/kg, route intravenous; conditions: in vivo
# [20] = AUC (0 to infinity) in old healthy human at 4 mg/kg, iv administered as single dose 30 mins infusion; format: ADME, organism-based; design: dose 4 mg/kg, route intravenous, time infinity; conditions: plasma
# [21] = Apparent volume of distribution during terminal phase in healthy human at 6 mg/kg, iv administered as 30 mins infusion every 24 hrs measured on day 1; format: ADME, organism-based; design: dose 6 mg/kg, route intravenous; conditions: in vivo
# [22] = Plasma concentration in nonobese human subjects at 4 mg/kg, iv administered as single dose 30 mins infusion measured after 24 hrs; format: ADME, organism-based; design: dose 4 mg/kg, route intravenous
# [23] = Cmax in healthy human subjects at 8 mg/kg, iv administered as 30 mins infusion every 24 hrs measured on day 1; format: ADME, organism-based; design: dose 8 mg/kg, route intravenous; conditions: in vivo
# [24] = Tmax in cancer patient with neutropenic fever at 6 mg/kg, iv administered as 30 mins infusion every 24 hrs; format: ADME, organism-based; design: dose 6 mg/kg, route intravenous; conditions: human, in vivo
# Procedure, shortened: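 29 adult oncology patients with neutropenic fever received 6 mg/kg (total body weight) daptomycin as a 30-min IV infusion every 24 h. Plasma was sampled predose, at end of infusion, and 0.5, 1, 2, 4, 8, 12 and 24 h after infusion start. Total drug was measured by validated HPLC (linear 1–100 μg/ml, detection limit 1 μg/ml). Tmax was the observed value, analysed noncompartmentally.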
# [25] = Renal clearance in nonobese adult human at 4 mg/kg, iv administered as single dose 30 mins infusion; format: ADME, organism-based, Kidney; design: dose 4 mg/kg, route intravenous; conditions: in vivo, read-out: CL_renal (converted)
# [26] = Cmax in healthy human subjects at 12 mg/kg, iv administered as 30 mins infusion every 24 hrs measured on day 1; format: ADME, organism-based; design: dose 12 mg/kg, route intravenous; conditions: in vivo
# [27] = Drug excretion in adult human subjects urine assessed as unchanged drug at 6 mg/kg, iv administered as single dose 30 mins infusion; format: ADME, organism-based; design: dose 6 mg/kg, route intravenous; conditions: read-out: Drug uptake
# [28] = AUC (0 to infinity) in healthy human at 8 mg/kg, iv administered as 30 mins infusion every 24 hrs measured on day 14; format: ADME, organism-based; design: time infinity, dose 8 mg/kg, route intravenous; conditions: plasma
# Homo sapiens [29] = experiment: Unbound clearance in healthy human at 4 mg/kg, iv administered as 30 mins infusion every 24 hrs measured on day 7; format: ADME, organism-based; design: dose 4 mg/kg, route intravenous; conditions: in vivo
# [30] = Apparent volume of distribution during terminal phase in healthy human at 8 mg/kg, iv administered as 30 mins infusion every 24 hrs measured on day 7; format: ADME, organism-based; design: dose 8 mg/kg, route intravenous; conditions: in vivo
# [31] = Mean residence time in adult human with hepatic impairment at 6 mg/kg, iv administered as single dose 30 mins infusion; format: ADME, organism-based; design: dose 6 mg/kg, route intravenous; conditions: in vivo
# [32] = Apparent volume of distribution during terminal phase in healthy human subjects at 10 mg/kg, iv administered as 30 mins infusion every 24 hrs measured on day 1; format: ADME, organism-based; design: dose 10 mg/kg, route intravenous; conditions: in vivo
# [33] = Clearance in healthy human subjects at 8 mg/kg, iv administered as 30 mins infusion every 24 hrs measured on day 1; format: ADME, organism-based; design: dose 8 mg/kg, route intravenous; conditions: in vivo
# [34] = Unbound fraction in healthy human plasma at 6 mg/kg, iv administered as 30 mins infusion every 24 hrs measured on day 7; format: ADME, organism-based; design: dose 6 mg/kg, route intravenous
# [35] = Half life in nonobese adult human at 4 mg/kg, iv administered as single dose 30 mins infusion; format: ADME, organism-based; design: dose 4 mg/kg, route intravenous; conditions: in vivo
# [36] = Clearance in nonobese adult human at 4 mg/kg, iv administered as single dose 30 mins infusion; format: ADME, organism-based; design: dose 4 mg/kg, route intravenous; conditions: in vivo
# [37] = Half life in healthy human at 4 mg/kg, iv administered as 30 mins infusion every 24 hrs measured on day 7; format: ADME, organism-based; design: dose 4 mg/kg, route intravenous; conditions: in vivo
# [38] = Half life in adult human with hepatic impairment at 6 mg/kg, iv administered as single dose 30 mins infusion; format: ADME, organism-based; design: dose 6 mg/kg, route intravenous; conditions: in vivo
# [39] = Clearance in healthy human subjects at 12 mg/kg, iv administered as 30 mins infusion every 24 hrs measured on day 4; format: ADME, organism-based; design: dose 12 mg/kg, route intravenous; conditions: in vivo
# [40] = Clearance in healthy human at 8 mg/kg, iv administered as 30 mins infusion every 24 hrs measured on day 7; format: ADME, organism-based; design: dose 8 mg/kg, route intravenous; conditions: in vivo
# [41] = Plasma protein binding in human after 0.5 hrs; format: ADME, cell-free; conditions: read-out: PPB (converted)
# Procedure, shortened: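 Neutropenic-fever oncology patients received 6 mg/kg IV daptomycin; serum was drawn 0.5, 2 and 8 h after the end of infusion. Free drug was obtained by ultrafiltration (30,000-MW cutoff) and quantified by HPLC against a saline-matrix curve of 0.25–100 μg/ml, with total plasma drug also measured. Percent bound was (total − free)/total × 100; results are given as mean ± SD.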
# Homo sapiens [42] = experiment: Apparent volume of distribution during terminal phase in healthy human subjects at 6 mg/kg, iv administered as 30 mins infusion every 24 hrs measured on day 1; format: ADME, organism-based; design: dose 6 mg/kg, route intravenous; conditions: in vivo
# [43] = Apparent volume of distribution during terminal phase in healthy human at 4 mg/kg, iv administered as 30 mins infusion every 24 hrs measured on day 7; format: ADME, organism-based; design: dose 4 mg/kg, route intravenous; conditions: in vivo
smiles,measurement,setting,value
CCCCCCCCCC(=O)N[C@@H](Cc1c[nH]c2ccccc12)C(=O)N[C@H](CC(N)=O)C(=O)N[C@@H](CC(=O)O)C(=O)N[C@@H]1C(=O)NCC(=O)N[C@@H](CCCN)C(=O)N[C@@H](CC(=O)O)C(=O)N[C@H](C)C(=O)N[C@@H](CC(=O)O)C(=O)NCC(=O)N[C@H](CO)C(=O)N[C@@H]([C@H](C)CC(=O)O)C(=O)N[C@@H](CC(=O)c2ccccc2N)C(=O)O[C@@H]1C,Cmax,[1],77.5 µg/mL
same,fraction unbound at 1 day,[2],0.09
same,clearance,[3],0.123 mL/min/kg
same,half-life,[4],7.9 h
same,Cmax,[5],67 µg/mL
same,clearance,[6],0.109 mL/min/kg
same,AUC(0-inf),[7],1130 µg·h/mL
same,Cmax,[8],86.4 µg/mL
same,CL,Homo sapiens [9],0.833 mL/min/kg
same,concentration at 24 h,[10],< 3.3 µg/mL
same,Cmax,[11],130 µg/mL
same,clearance,[12],0.17 mL/min/kg
same,Vd,[13],0.103 L/kg
same,CL,Homo sapiens [14],1.41 mL/min/kg
same,half-life,[15],8.06 h
same,Vd,[16],0.08 L/kg
same,fraction unbound at 7 day,[17],0.09
same,AUC tau,[18],645 µg·h/mL
same,MRT,[19],10.9 h
same,AUC(0-inf),[20],474 µg·h/mL
same,Vd,[21],0.096 L/kg
same,concentration at 24 h,[22],3.39 µg/mL
same,Cmax,[23],106 µg/mL
same,Tmax,[24],0.6 h
same,CL renal at 0.5 h,[25],0.139 mL/min/kg
same,Cmax,[26],165 µg/mL
same,dose excreted at 0.5 h,[27],39.8%
same,AUC(0-inf),[28],1090 µg·h/mL
same,CL,Homo sapiens [29],1.05 mL/min/kg
same,Vd,[30],0.092 L/kg
same,MRT,[31],12 h
same,Vd,[32],0.117 L/kg
same,clearance,[33],0.168 mL/min/kg
same,fraction unbound at 7 day,[34],0.08
same,half-life,[35],6.83 h
same,clearance,[36],0.245 mL/min/kg
same,half-life,[37],8.1 h
same,half-life,[38],8.97 h
same,clearance,[39],0.15 mL/min/kg
same,clearance,[40],0.118 mL/min/kg
same,fraction unbound at 0.5 h,[41],0.058
same,Vd,Homo sapiens [42],0.1059 L/kg
same,Vd,[43],0.096 L/kg
